Experimental data reported in ChEMBL document CHEMBL3751796, “Structure-Based Discovery of Novel Cyclophilin A Inhibitors for the Treatment of Hepatitis C Virus Infections” (J Med Chem, 2015).
The source made the active and inactive calls. The calls are words filed in the database; no cut-off is given here.

How the values were obtained:
[1] = test system: Hepatitis C virus; test: Antiviral activity against HCV genotype 1b Con1 infected in human Huh7.5 cells assessed as inhibition of NS5A expression in membrane fractions at 2 uM by Western blot analysis; type: functional, organism-based; settings: Hepacivirus hominis, isolate Con1, Huh-7
In short: (§1)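 Con1b replicon cells treated with 2 μM. Total lysates, and a membrane fraction prepared by hypotonic buffer, dounce homogenization, 220g spin and then 68 000g for 1 h at 4 °C, analyzed by Western blot for NS5A and NS5B.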

[2] = biological target: Peptidyl-prolyl cis-trans isomerase A (Homo sapiens, UniProt P62937); test: Inhibition of human Cyclophilin A interaction with HCV genotype 1b Con1 NS5B in human Huh7.5 cells after 72 hrs by mammalian two-hybrid assay; type: cell-based; settings: Huh-7
[3] = species: Mus musculus; test: Activation of calcium-dependent calcineurin phosphatase activity in ionomycin-stimulated BALB/c mouse assessed as production of IL-2 at 1 to 10 uM after 24 hrs by ELISA
In short: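 Mouse spleen cells, 2 × 10^6/well, stimulated with ionomycin 1 μg/mL and treated with a dose series for 24 h at 37 °C. Media from triplicate wells pooled. IL-2 measured by ELISA and calculated from IL-2 standards.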

[4] = test system: Hepatitis C virus; test: Antiviral activity against HCV genotype 1b Con1 infected in human Huh7.5 cells assessed as inhibition of NS5A expression in total cell lysate at 2 uM by Western blot analysis; type: functional, organism-based; settings: Hepacivirus hominis, isolate Con1, Huh-7; in short: as §1
[5] = test system: Hepatitis C virus; test: Antiviral activity against HCV genotype 1b Con1 infected in human Huh7.5 cells assessed as inhibition of NS5A expression at 2 uM by DAPI staining based confocal microscopy; type: functional, organism-based; settings: Hepacivirus hominis, isolate Con1, Huh-7
In short: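 Con1b replicon cells treated at 2 μM. Stained with Alexa red anti-NS5A and Alexa green anti-NS5B antibodies plus DAPI, then imaged by confocal microscopy for colocalization. Images representative of at least three experiments.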

[6] = test system: Hepatitis C virus; test: Antiviral activity against HCV genotype 1b Con1 infected in human Huh7.5 cells expressing GFP-fused NS5A measured 72 hrs post infection by hoechst 33342 staining based confocal microscopy; type: functional, organism-based, Hepacivirus hominis; settings: isolate Con1, Huh-7, 72 h
In short: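 Huh7 replicon cells expressing NS5A-GFP seeded at 2 × 10^3/well and left overnight, then given serially diluted compound. At 72 h, fixed in 2% PFA and nuclei stained with Hoechst 33342 (10 μg/mL). Automated confocal imaging: GFP-positive cells give activity, nuclei counts give cytotoxicity. EC50/CC50 from nonlinear regression.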

[7] = test system: Hepatitis C virus; test: Antiviral activity against HCV genotype 1b Con1 infected in human Huh7.5 cells assessed as stimulation of IRF9 mRNA expression at 2 uM incubated up to 96 hrs by qRT-PCR method; type: functional, organism-based; settings: Hepacivirus hominis, isolate Con1, Huh-7, TDE = time-dependent effect
In short: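 mRNA measured by SYBR Green qRT-PCR using the 2^−ΔΔCT method, normalized to GAPDH and expressed as fold change vs controls.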

[8] = test system: Hepatitis C virus; test: Antiviral activity against HCV genotype 1b Con1 infected in human Huh7.5 cells assessed as stimulation of STAT2 expression at 2 uM incubated up to 96 hrs by Western blot analysis; type: functional, organism-based; settings: Hepacivirus hominis, isolate Con1, Huh-7, TDE = time-dependent effect
[9] = test system: Hepatitis C virus; test: Antiviral activity against HCV genotype 1b Con1 infected in human Huh7.5 cells assessed as reduction of IL-8 level at 2 uM incubated up to 96 hrs by ELISA; type: functional, organism-based; settings: Hepacivirus hominis, isolate Con1, Huh-7, TDE = time-dependent effect
In short: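 Con1b replicon cells, 2 × 10^6/well, treated with 2 μM for up to 4 days at 37 °C. Pooled culture media assayed for IL-8 and IFN-α by ELISA.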

[10] = test system: Hepatitis C virus; test: Antiviral activity against HCV infected in human Huh7.5 cells assessed as inhibition of HCV-specific RNA by qRT-PCR method in presence of ribavirin; type: functional, organism-based; settings: Hepacivirus hominis; Huh-7
[11] = test system: Hepatitis C virus; test: Antiviral activity against HCV infected in human Huh7.5 cells assessed as inhibition of HCV-specific RNA by qRT-PCR method in presence of telaprevir; type: functional, organism-based; settings: Hepacivirus hominis; Huh-7
[12] = test system: Hepatitis C virus; test: Antiviral activity against HCV infected in human Huh7.5 cells assessed as inhibition of IL-8 level by ELISA in presence of ribavirin; type: functional, organism-based; settings: Hepacivirus hominis; Huh-7
[13] = Cytotoxicity against HCV infected human Huh7.5 cells assessed as cell death by MTT assay in presence of IFN-alpha; type: cell-based; settings: huh-7
[14] = test system: Hepatitis C virus; test: Antiviral activity against HCV genotype 1b Con1 infected in human Huh7 cells xenografted in immunodeficient NOD/SCID mouse assessed as inhibition of NS5B expression in liver at 50 mg/kg, ip up to 14 days by Western blot analysis; type: functional, organism-based; settings: Hepacivirus hominis, isolate Con1, Huh-7
[15] = test system: Mus musculus; test: Hepatotoxicity in BALB/c mouse assessed as changes in serum aspartate transaminase level at 50 mg/kg, iv for 2 weeks by GOT kit assay; type: toxicity, organism-based; settings: in vivo, 336 h

Chain of Peptidyl-prolyl cis-trans isomerase A (P62937 whole entry, looked up): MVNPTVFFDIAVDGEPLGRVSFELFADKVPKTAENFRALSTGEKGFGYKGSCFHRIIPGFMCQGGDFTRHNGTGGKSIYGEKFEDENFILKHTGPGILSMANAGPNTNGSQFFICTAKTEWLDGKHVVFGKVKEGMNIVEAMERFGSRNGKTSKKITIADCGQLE

With `COc1cc(C(C(=O)NC2CCCCC2)N(C(=O)Cc2c[nH]c3ccccc23)c2ccc(C(C)C)cc2)cc(OC)c1OC` (stereo not given) as the compound, how does the inhibition [1] read?
The inhibition was “Active”.

What about the inhibition [2] of the same compound?
Its inhibition is “Active”.

What about the Activity [3] of the same compound?
Its Activity is “Active”.

And the inhibition [4]?
Its inhibition is “Active”.

And the inhibition [5]?
Its inhibition is “Active”.

What about the EC50 [6] of the same compound?
The EC50 was 730 nM.

What about the Activity [7] of the same compound?
Its Activity is “tde”.

What about the Activity [8] of the same compound?
Its Activity is “tde”.

What about the Activity [9] of the same compound?
The Activity was “tde”.

What about the inhibition [10] of the same compound?
Its inhibition is “Active”.

What about the inhibition [11] of the same compound?
Its inhibition is “Active”.

And the inhibition [12]?
The inhibition was “Active”.

What about the Activity [13] of the same compound?
The Activity was “Non-toxic”.

And the inhibition [14]?
Its inhibition is “Active”.

What about the Activity [15] of the same compound?
Its Activity is “Non-toxic”.
